Reference: ChEMBL document CHEMBL1156973, “(-)-Carbodine: enantiomeric synthesis and in vitro antiviral activity against various strains of influenza virus including H5N1 (avian influenza) and novel 2009 H1N1 (swine flu)” (Bioorg Med Chem Lett, 2010)

Experiments:
[1] = Selectivity ratio of IC50 for MDCK cells to EC50 for Influenza A virus Duck/MN/1525/81/H5N1 by neutral red dye uptake assay; format: ADME, cell-based; details: dog; for selectivity ratio: MDCK cells, read-out: Ratio IC50/EC50
Summary of the method: (§1)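 Neutral red uptake in MDCK cells: IC50 (50% inhibition of uninfected cells) divided by EC50 (50% inhibition of virus effect), both from replicate serial-dilution assays.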

[2] = Selectivity ratio of IC50 for MDCK cells to EC50 for Influenza A virus Wisconsin/67/2005/H3N2 by neutral red dye uptake assay; format: ADME, cell-based; details: dog; for selectivity ratio: MDCK cells, read-out: Ratio IC50/EC50; summary of the method: as §1
H5N1 subtype [3] = assay: Antiviral activity against Influenza A virus Duck/MN/1525/81/H5N1 infected MDCK cells after 3 days by virus yield reduction assay; format: functional, Influenza A virus (A/duck/Minnesota/1525/1981(H5N1)); details: Influenza A virus, MDCK, 72 h
Influenza A virus [4] = assay: Antiviral activity against Influenza A virus Vietnam/1203/ 2004H/H5N1 infected MDCK cells after 42 to 46 hrs by neutral red dye uptake assay; format: functional, organism-based, A/Viet Nam/1203/2004(H5N1); details: Influenza A virus, A/Viet Nam/1203/2004(H5N1), MDCK
[5] = Selectivity ratio of IC50 for MDCK cells to EC90 for Influenza A virus Wisconsin/67/2005/H3N2 by virus yield reduction assay; format: ADME, cell-based; details: dog, MDCK cells
Summary of the method: (§2)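 IC50 (50% inhibition of uninfected MDCK cells) divided by EC90 (concentration reducing the infectious virus titer by 90% in the yield reduction assay).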

Influenza A virus [6] = assay: Antiviral activity against Influenza A virus Wisconsin/67/2005/H3N2 infected MDCK cells assessed as inhibition of virus-induced cytopathic effect after 3 days; format: functional, organism-based, Influenza A virus (A/Wisconsin/67/2005(H3N2)); details: Influenza A virus, MDCK, 72 h
Summary of the method: (§3)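 Triplicate MDCK (ATCC CCL-34) wells got serial dilutions of compound. They were then inoculated with ≤300 CCID50, enough for ~100% CPE in control wells within 3 days, using the same inoculum for all replicates. CPE was scored visually. EC50 is the concentration reducing CPE by 50%, as the mean of triplicates.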

MDCK = assay: Cytotoxicity against MDCK cells after 3 days by neutral red dye uptake assay; format: cell-based; details: Canis lupus familiaris, 72 h
Summary of the method: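 Uninfected MDCK cells in replicate wells were exposed to serial compound dilutions and cell viability was read by neutral red uptake. IC50 is the drug concentration giving 50% cell inhibition without virus.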

Influenza A virus [7] = assay: Antiviral activity against Influenza A virus Vietnam/1203/ 2004H/H5N1 infected MDCK cells assessed as inhibition of virus-induced cytopathic effect after 3 days; format: functional, organism-based, A/Viet Nam/1203/2004(H5N1)
H5N1 subtype [8] = assay: Antiviral activity against Influenza A virus Duck/MN/1525/81/H5N1 infected MDCK cells assessed as inhibition of virus-induced cytopathic effect after 3 days; format: functional, organism-based, Influenza A virus (A/duck/Minnesota/1525/1981(H5N1)); details: Influenza A virus, MDCK, 72 h
[9] = Selectivity ratio of IC50 for MDCK cells to EC50 for inhibition of virus-induced cytopathic effect of Influenza A virus Gull/PA/4175/83/H5N1; format: cell-based; details: dog, MDCK cells; read-out: Ratio IC50/EC50
Summary of the method: (§4)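 IC50 (50% inhibition of uninfected MDCK cells) divided by EC50 (concentration reducing virus-induced CPE by 50%, scored visually), both from replicate serial-dilution assays.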

[10] = Selectivity ratio of IC50 for MDCK cells to EC50 for inhibition of virus-induced cytopathic effect of Influenza A virus California/07/2009 /H1N1; format: cell-based; details: dog, MDCK cells; read-out: Ratio IC50/EC50; summary of the method: as §4
[11] = Selectivity ratio of IC50 for MDCK cells to EC90 for Influenza A virus Gull/PA/4175/83/H5N1 by virus yield reduction assay; format: ADME, cell-based; details: dog; summary of the method: as §2
[12] = Antiviral activity against Influenza A virus Solomon Islands/03/2006/H1N1 infected MDCK cells assessed as inhibition of virus-induced cytopathic effect after 3 days; format: functional, organism-based, Influenza A virus (A/Solomon Islands/3/2006(H1N1)); summary of the method: as §3
[13] = Selectivity ratio of IC50 for MDCK cells to EC50 for inhibition of virus-induced cytopathic effect of Influenza A virus Vietnam/1203/ 2004H/H5N1; format: cell-based; details: dog, MDCK cells; read-out: Ratio IC50/EC50; summary of the method: as §4
Influenza A virus [14] = assay: Antiviral activity against Influenza A virus California/07/2009 /H1N1 infected MDCK cells after 3 days by virus yield reduction assay; format: functional, A/California/07/2009(H1N1); details: Influenza A virus, A/California/07/2009(H1N1), MDCK, 72 h
Influenza A virus [15] = assay: Antiviral activity against Influenza A virus California/07/2009 /H1N1 infected MDCK cells after 42 to 46 hrs by neutral red dye uptake assay; format: functional, organism-based, A/California/07/2009(H1N1); details: Influenza A virus, A/California/07/2009(H1N1), MDCK
H5N1 subtype [16] = assay: Antiviral activity against Influenza A virus Gull/PA/4175/83/H5N1 infected MDCK cells after 42 to 46 hrs by neutral red dye uptake assay; format: functional, organism-based, Influenza A virus (A/gull/Pennsylvania/4175/83(H5N1)); details: Influenza A virus, MDCK
Influenza A virus [17] = assay: Antiviral activity against Influenza A virus Wisconsin/67/2005/H3N2 infected MDCK cells after 42 to 46 hrs by neutral red dye uptake assay; format: functional, organism-based, Influenza A virus (A/Wisconsin/67/2005(H3N2))
Summary of the method: (§5)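 Triplicate MDCK wells got serial compound dilutions, then ≤300 CCID50 of virus, with the same inoculum for all replicates. Antiviral effect was read by neutral red dye uptake. EC50 is the concentration giving 50% inhibition of the virus effect, as the mean of triplicates.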

[18] = tested on: Influenza A virus (A/Puerto Rico/8/1934(H1N1)); assay: Antiviral activity against Influenza A virus Solomon Islands/03/2006/H1N1 infected MDCK cells after 42 to 46 hrs by neutral red dye uptake assay; format: functional, organism-based, Influenza A virus (A/Solomon Islands/3/2006(H1N1)); summary of the method: as §5
[19] = Selectivity ratio of IC50 for MDCK cells to EC90 for Influenza A virus Solomon Islands/03/2006/H1N1 by virus yield reduction assay; format: ADME, cell-based; details: dog, MDCK cells; summary of the method: as §2
Influenza A virus [20] = assay: Antiviral activity against Influenza A virus California/07/2009 /H1N1 infected MDCK cells assessed as inhibition of virus-induced cytopathic effect after 3 days; format: functional, organism-based, A/California/07/2009(H1N1); details: Influenza A virus, A/California/07/2009(H1N1), MDCK, 72 h
[21] = Selectivity ratio of IC50 for MDCK cells to EC50 for inhibition of virus-induced cytopathic effect of Influenza A virus Solomon Islands/03/2006/H1N1; format: cell-based; details: dog; for selectivity ratio: MDCK cells, read-out: Ratio IC50/EC50; summary of the method: as §4
H5N1 subtype [22] = assay: Antiviral activity against Influenza A virus Duck/MN/1525/81/H5N1 infected MDCK cells after 42 to 46 hrs by neutral red dye uptake assay; format: functional, organism-based, Influenza A virus (A/duck/Minnesota/1525/1981(H5N1))
[23] = Selectivity ratio of IC50 for MDCK cells to EC50 for inhibition of virus-induced cytopathic effect of Influenza A virus Wisconsin/67/2005/H3N2; format: cell-based; details: dog, MDCK cells; read-out: Ratio IC50/EC50; summary of the method: as §4
Influenza A virus [24] = assay: Antiviral activity against Influenza A virus Vietnam/1203/ 2004H/H5N1 infected MDCK cells after 3 days by virus yield reduction assay; format: functional, A/Viet Nam/1203/2004(H5N1)
H5N1 subtype [25] = assay: Antiviral activity against Influenza A virus Gull/PA/4175/83/H5N1 infected MDCK cells after 3 days by virus yield reduction assay; format: functional, Influenza A virus (A/gull/Pennsylvania/4175/83(H5N1)); details: 72 h
[26] = Selectivity ratio of IC50 for MDCK cells to EC90 for Influenza B virus Malaysia/2506/2004 by virus yield reduction assay; format: ADME, cell-based; details: dog; for selectivity ratio: MDCK cells; summary of the method: as §2
[27] = Selectivity ratio of IC50 for MDCK cells to EC50 for Influenza B virus Malaysia/2506/2004 by neutral red dye uptake assay; format: ADME, cell-based; details: dog, MDCK cells; read-out: Ratio IC50/EC50; summary of the method: as §1
[28] = Selectivity ratio of IC50 for MDCK cells to EC90 for Influenza A virus Duck/MN/1525/81/H5N1 by virus yield reduction assay; format: ADME, cell-based; details: dog, MDCK cells; summary of the method: as §2
[29] = Selectivity ratio of IC50 for MDCK cells to EC50 for Influenza A virus Vietnam/1203/ 2004H/H5N1 by neutral red dye uptake assay; format: ADME, cell-based; details: dog, MDCK cells; read-out: Ratio IC50/EC50; summary of the method: as §1
[30] = Selectivity ratio of IC50 for MDCK cells to EC50 for Influenza A virus Solomon Islands/03/2006/H1N1 by neutral red dye uptake assay; format: ADME, cell-based; details: dog; for selectivity ratio: MDCK cells, read-out: Ratio IC50/EC50; summary of the method: as §1
[31] = Selectivity ratio of IC50 for MDCK cells to EC50 for inhibition of virus-induced cytopathic effect of Influenza B virus Malaysia/2506/2004; format: cell-based; details: dog, MDCK cells; read-out: Ratio IC50/EC50; summary of the method: as §4
[32] = Influenza A virus, A/Viet Nam/1203/2004(H5N1), MDCK

SMILES | EC90 (H5N1 subtype [3]) | EC50 (Influenza A virus [4]) | selectivity ratio [5] | EC50 (Influenza A virus [6]) | IC50 (MDCK) | EC50 (H5N1 subtype [8]) | selectivity ratio [9] | selectivity ratio [10] | selectivity ratio [11] | selectivity ratio [13] | EC90 (Influenza A virus [14]) | EC50 (Influenza A virus [15]) | EC50 (H5N1 subtype [16]) | selectivity ratio [19] | EC50 (Influenza A virus [20]) | selectivity ratio [23] | EC90 (H5N1 subtype [25]) | selectivity ratio [27] | selectivity ratio [28] | selectivity ratio [29] | other results
Nc1ccn([C@@H]2C[C@H](CO)[C@@H](O)[C@H]2O)c(=O)n1 | 10.5 µM | 1.5 µM | > 166 | 1.6 µM | > 414 µM | 1.8 µM | > 518 | > 318 | > 259 | > 518 | 3.8 µM | 1.6 µM | 1 µM | > 318 | 1.3 µM | > 259 | 1.6 µM | > 518 | > 39 | > 276 | Ratio IC50/EC50 ([1]; mdck): > 207; Ratio IC50/EC50 ([2]; mdck): > 207; EC50 (Influenza A virus [7]; [32]): 0.8 µM; EC50 ([12]; mdck): 0.7 µM; EC50 (Influenza A virus [17]; mdck): 2 µM; EC50 ([18]; mdck): 0.6 µM; Ratio IC50/EC50 ([21]; mdck): > 591; EC50 (H5N1 subtype [22]; mdck): 2 µM; EC90 (Influenza A virus [24]): 5.7 µM; Ratio ([26]; mdck): > 276; Ratio IC50/EC50 ([30]; mdck): > 690; selectivity ratio [31]: > 690
Nc1ccn([C@H]2C[C@@H](CO)[C@H](O)[C@@H]2O)c(=O)n1 | > 414 µM | > 41 µM | < 10 | > 41 µM | > 414 µM | > 414 µM | < 10 | 1 | < 10 | < 10 | > 414 µM | > 414 µM | > 41 µM | < 10 | > 414 µM | < 10 | > 41 µM | < 10 | 1 | < 10 | selectivity ratio [1]: 1; selectivity ratio [2]: < 10; EC50 (Influenza A virus [7]; [32]): > 41 µM; EC50 ([12]; Influenza A virus, MDCK, 72 h): > 41 µM; EC50 (Influenza A virus [17]; Influenza A virus, MDCK): > 41 µM; EC50 ([18]; Influenza A virus, MDCK): > 41 µM; selectivity ratio [21]: < 10; EC50 (H5N1 subtype [22]; Influenza A virus, MDCK): > 414 µM; EC90 (Influenza A virus [24]; [32]): > 41 µM; selectivity ratio [26]: < 10; selectivity ratio [30]: < 10; selectivity ratio [31]: < 10
NC(=O)c1ncn([C@@H]2O[C@H](CO)[C@@H](O)[C@H]2O)n1 [RIBAVIRIN] | 43.6 µM | 13.9 µM | > 60 | 16.4 µM | > 1310 µM | 35.4 µM | > 55 | > 117 | > 65 | > 156 | 13 µM | 19.4 µM | 27.4 µM | > 49 | 11.2 µM | > 80 | 20.3 µM | > 67 | > 30 | > 94 | selectivity ratio [1]: > 40; selectivity ratio [2]: > 65; EC50 (Influenza A virus [7]; mdck): 8.4 µM; EC50 ([12]; Influenza A virus, MDCK, 72 h): 23.3 µM; EC50 (Influenza A virus [17]; Influenza A virus, MDCK): 20.2 µM; EC50 ([18]; Influenza A virus, MDCK): 25.1 µM; selectivity ratio [21]: > 56; EC50 (H5N1 subtype [22]; Influenza A virus, MDCK): 32.5 µM; EC90 (Influenza A virus [24]; [32]): 11.6 µM; selectivity ratio [26]: > 59; selectivity ratio [30]: > 52; selectivity ratio [31]: > 128
